Test results taken from ChEMBL document CHEMBL4385657, “A fragment-like approach to PYCR1 inhibition” (Bioorg Med Chem Lett, 2019).
Activity calls are given as the source filed them. The rule behind the calls is not given here.

How the values were obtained:
[1] = target: T1, Pyrroline-5-carboxylate reductase 1, mitochondrial (Homo sapiens, UniProt P32322); experiment: Inhibition of 6x-His-tagged and SUMO tagged human PYCR1 expressed in Escherichia coli BL21 (DE3) cells assessed as reduction in NADH oxidation incubated for 1 hr
T1 sequence (P32322 whole entry): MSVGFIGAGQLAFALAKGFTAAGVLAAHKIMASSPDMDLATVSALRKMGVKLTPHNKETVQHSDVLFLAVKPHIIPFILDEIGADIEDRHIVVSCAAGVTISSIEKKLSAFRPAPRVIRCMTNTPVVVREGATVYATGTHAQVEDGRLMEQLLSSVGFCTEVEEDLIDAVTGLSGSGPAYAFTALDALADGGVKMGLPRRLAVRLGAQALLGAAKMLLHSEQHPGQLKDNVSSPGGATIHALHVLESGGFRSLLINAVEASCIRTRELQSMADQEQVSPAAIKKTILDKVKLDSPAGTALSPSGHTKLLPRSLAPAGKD

SUM-159-PT [2] = experiment: Effect on phenylalanine content in human SUM159PT cells at 100 uM by LC-MS analysis relative to control; format: functional, cell-based
Procedure, shortened: (§1)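 Human breast cancer SUM-159-PT cells were incubated with test agent at 1, 5, 20 and 100 µM (or at 100 µM alone). The cells were then lysed, and proline and the essential amino acids were quantified by LC-MS. Each amino acid level was compared against an untreated control culture.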

SUM-159-PT [3] = experiment: Effect on methionine content in human SUM159PT cells at 100 uM by LC-MS analysis relative to control; format: functional, cell-based; procedure, shortened: as §1
SUM-159-PT [4] = experiment: Effect on leucine content in human SUM159PT cells at 100 uM by LC-MS analysis relative to control; format: functional, cell-based; procedure, shortened: as §1
SUM-159-PT [5] = experiment: Effect on tryptophan content in human SUM159PT cells at 100 uM by LC-MS analysis relative to control; format: functional, cell-based; procedure, shortened: as §1
SUM-159-PT [6] = experiment: Effect on valine content in human SUM159PT cells at 100 uM by LC-MS analysis relative to control; format: functional, cell-based; procedure, shortened: as §1
SUM-159-PT [7] = experiment: Effect on isoleucine content in human SUM159PT cells at 100 uM by LC-MS analysis relative to control; format: functional, cell-based; procedure, shortened: as §1
SUM-159-PT [8] = experiment: Toxicity in human SUM159PT cells assessed as reduction in cell viability at 100 uM; format: cell-based
SUM-159-PT [9] = experiment: Effect on phenylalanine content in human SUM159PT cells at 1 to 100 uM by LC-MS analysis relative to control; format: ADME, cell-based; procedure, shortened: as §1
SUM-159-PT [10] = experiment: Effect on methionine content in human SUM159PT cells at 1 to 100 uM by LC-MS analysis relative to control; format: ADME, cell-based; procedure, shortened: as §1
SUM-159-PT [11] = experiment: Effect on leucine content in human SUM159PT cells at 1 to 100 uM by LC-MS analysis relative to control; format: ADME, cell-based; procedure, shortened: as §1
SUM-159-PT [12] = experiment: Effect on tryptophan content in human SUM159PT cells at 1 to 100 uM by LC-MS analysis relative to control; format: ADME, cell-based; procedure, shortened: as §1
SUM-159-PT [13] = experiment: Effect on valine content in human SUM159PT cells at 1 to 100 uM by LC-MS analysis relative to control; format: ADME, cell-based; procedure, shortened: as §1
SUM-159-PT [14] = experiment: Effect on isoleucine content in human SUM159PT cells at 1 to 100 uM by LC-MS analysis relative to control; format: ADME, cell-based; procedure, shortened: as §1
[15] = target: T2, Amine oxidase [flavin-containing] B (Homo sapiens, UniProt P27338); experiment: Inhibition of MAOB (unknown origin)
T2 sequence (P27338 whole entry): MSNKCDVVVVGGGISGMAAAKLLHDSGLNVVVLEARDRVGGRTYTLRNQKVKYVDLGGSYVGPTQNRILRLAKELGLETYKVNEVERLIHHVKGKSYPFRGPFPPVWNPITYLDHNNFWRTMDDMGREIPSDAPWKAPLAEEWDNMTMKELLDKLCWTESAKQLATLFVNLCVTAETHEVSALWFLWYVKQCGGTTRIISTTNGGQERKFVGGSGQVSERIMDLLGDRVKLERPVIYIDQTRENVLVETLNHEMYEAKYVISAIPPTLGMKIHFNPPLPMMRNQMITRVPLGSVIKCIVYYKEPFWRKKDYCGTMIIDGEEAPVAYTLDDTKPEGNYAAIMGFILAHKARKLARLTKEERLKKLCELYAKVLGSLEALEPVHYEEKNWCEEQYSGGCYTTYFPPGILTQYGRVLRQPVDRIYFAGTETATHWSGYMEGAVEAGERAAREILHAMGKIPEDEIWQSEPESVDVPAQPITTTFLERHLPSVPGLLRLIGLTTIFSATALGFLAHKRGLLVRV

SMILES	IC50 [1] [µM]	other results
C#CCN(Cc1ccc(Br)cc1)C(C)C	> 500	–
C#CCN(C)Cc1ccc(Cl)c(Cl)c1	13.6	–
C#CCN(C)Cc1ccc([N+](=O)[O-])cc1	43	–
C#CCN(C)Cc1ccc(C(F)(F)F)cc1	65	–
C#CCN(C)Cc1cc(C)no1	> 500	–
C#CCN(C)Cc1ccc(OC)cc1OC	> 500	–
C#CCN(C)Cc1ccc(Cl)cc1Br	66	–
C#CCN(Cc1ccc(Br)cc1)S(C)(=O)=O	> 500	–
C#CCN(Cc1ccc(Br)cc1)Cc1cc(C)no1	100	–
C#CCN(Cc1ccc(Br)cc1)C(C)=O	> 500	–
C#CCN(C)Cc1ccc(C)cc1	40	–
C#CCN(C)Cc1ccccc1Br	200	–
C#CCN(C)Cc1ccc(I)cc1	9.7	–
C#CCN(C)Cc1ccc(-c2ccc(F)cc2)cc1	211	–
CN(CC#Cc1ccccc1)Cc1ccc(Br)cc1	71	–
C#CCN(C)Cc1ccccc1 [PARGYLINE]	198	Activity (SUM-159-PT [2]): inactive; Activity (SUM-159-PT [3]): inactive; Activity (SUM-159-PT [4]): inactive; Activity (SUM-159-PT [5]): inactive; Activity (SUM-159-PT [6]): inactive; Activity (SUM-159-PT [7]): inactive
C#CCN(C)C(C)c1ccc(Br)cc1 (centres undefined)	316	–
C#CCCN(C)Cc1ccc(Br)cc1	> 500	–
C#CCN(C)Cc1ccc(OC)cc1	38	–
C#CCN(C)Cc1ccc2ccccc2c1	21	–
CCCN(C)Cc1ccc(Br)cc1	337	–

SMILES	IC50 [1] [µM]	other results
C#CCN(C)Cc1ccc(Br)cc1Cl	34	–
C#CCN(Cc1ccc(Br)cc1)CC1CC1	> 500	–
C#CCN(C)Cc1ccc(C#N)cc1	> 500	–
C#CCN(CCC)Cc1ccc(Br)cc1	> 500	–
C#CCN(C)Cc1ccc(-c2ccccc2)cc1	315	–
C#CCN1Cc2ccc(Br)cc2C1	> 500	–
C#CCN(CC(=O)OC(C)(C)C)Cc1ccc(Br)cc1	> 500	–
C#CCN(C)Cc1ccc(F)cc1Br	> 500	–
C#CCN(C)Cc1cccc(Cl)c1	52	–
C#CCN(C)Cc1ccccc1[N+](=O)[O-]	> 500	–
C#CCNCc1ccc(Br)cc1	99	–
C#CCN(C)Cc1ccc(C(C)C)cc1	142	–
C#CCN(C)Cc1ccc(Br)cc1F	42	–
C#CCN(C)Cc1cc(Cl)cc(Cl)c1	> 500	–
C#CCN(C)Cc1ccc(F)cc1	311	–
C#CCN(C)Cc1ccc(Cl)c(C(F)(F)F)c1	43	–
C#CCN(C)Cc1ccc(Br)cc1C	38	–
C#CCN(C)CCc1ccc(Br)cc1	> 500	–
C#CCN(C)Cc1ccc(C(C)=O)cc1	184	–
C#CCN(C)Cc1ccc(Br)cc1	–	Activity (SUM-159-PT [8]): Non-Toxic; Activity (SUM-159-PT [9]): Non-Toxic; Activity (SUM-159-PT [10]): Non-Toxic; Activity (SUM-159-PT [11]): Non-Toxic; Activity (SUM-159-PT [12]): Non-Toxic; Activity (SUM-159-PT [13]): Non-Toxic; Activity (SUM-159-PT [14]): Non-Toxic; IC50 [15]: 0.3 µM
C#CCN1CCc2cc(Br)ccc2C1	> 500	–

SMILES	IC50 [1] [µM]	other results
C#CCN(C)Cc1ccc(Cl)cc1	13	–
C#CCN(C)Cc1cccc([N+](=O)[O-])c1	394	–
C#CCN(Cc1ccc(Br)cc1)Cc1ccc(Br)cc1	92	–
C#CCN(C)Cc1ccccc1Cl	139	–
C#CCN(C)Cc1cc(Br)cs1	> 500	–
C#CCN(C)Cc1ccc(Br)cc1Br	228	–
C#CCN(C)Cc1c(Cl)cccc1Cl	> 500	–
C=CCN(C)Cc1ccc(Br)cc1	> 500	–
CN(Cc1ccc(Br)cc1)CC1CC1	> 500	–
CN(Cc1ccccc1)Cc1ccc(Br)cc1	> 500	–
C#CCN(C)Cc1cccc(Br)c1	276	–
C#CCN(CC)Cc1ccc(Br)cc1	58	–
C#CCN(C)Cc1ccc(Br)cc1OC	21	–
CC#CCN(C)Cc1ccc(Br)cc1	16	–
C#CCN(CCC=C)Cc1ccc(Br)cc1	> 500	–
CNCc1ccc(Br)cc1	161	–
C#CCN(C)Cc1ccc(Cl)cc1Cl	9.2	–
C#CCN(C)Cc1ccc(C)cc1C	55	–
C#CC(C)N(C)Cc1ccc(Br)cc1 (centres undefined)	394	–
